We go through five molecules from ChEMBL document CHEMBL1130199, “Differentiation between partial agonists and neutral 5-HT1B antagonists by chemical modulation of 3-[3-(N,N-dimethylamino)propyl]-4-hydroxy- N-[4-(pyridin-4-yl)phenyl]benzamide (GR-55562)” (J Med Chem, 1997).

Assay [1] has as its target T1, 5-hydroxytryptamine receptor 1A (Homo sapiens, UniProt P08908).
T1 sequence (P08908 whole entry): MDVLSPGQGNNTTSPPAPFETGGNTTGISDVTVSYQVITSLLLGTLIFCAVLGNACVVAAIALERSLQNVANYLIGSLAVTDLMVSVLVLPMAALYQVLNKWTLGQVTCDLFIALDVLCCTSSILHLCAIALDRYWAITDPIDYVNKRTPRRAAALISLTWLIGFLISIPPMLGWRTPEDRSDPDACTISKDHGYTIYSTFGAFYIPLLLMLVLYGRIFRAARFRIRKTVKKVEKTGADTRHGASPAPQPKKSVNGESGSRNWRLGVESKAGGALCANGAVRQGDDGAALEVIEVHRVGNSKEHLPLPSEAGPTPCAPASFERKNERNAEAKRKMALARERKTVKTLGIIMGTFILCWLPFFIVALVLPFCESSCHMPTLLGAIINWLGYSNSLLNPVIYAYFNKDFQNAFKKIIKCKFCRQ
The assay can be described thus: Binding affinity for 5-hydroxytryptamine 1A receptor in HeLa transfected cell type using [3H]8-OH-DPAT as radioligand. A digest of the protocol: (§1)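 Radioligand binding on membranes from HeLa/HA7 cells (h5-HT1A), transfected Cos-7 cells (h5-HT1D) or C6-glia cells stably transfected with h5-HT1B. Values are mean or mean ± SD of 2–3 independent experiments, each in triplicate.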

In assay [2] the target is T2, 5-hydroxytryptamine receptor 1B (Homo sapiens, UniProt P28222). Briefly: Binding affinity for 5-hydroxytryptamine 1B receptor in C6-glial transfected cell type using [3H]GR-125743 as radioligand. A digest of the protocol:
as §1

Assay [3] deals with 5-hydroxytryptamine receptor 1D (Homo sapiens, UniProt P28221). Briefly: Binding affinity for 5-hydroxytryptamine 1D receptor in Cos-7 transfected cell type using [3H]5-CT as radioligand. A digest of the protocol: as §1
Sequence of 5-hydroxytryptamine receptor 1D (P28221 whole entry): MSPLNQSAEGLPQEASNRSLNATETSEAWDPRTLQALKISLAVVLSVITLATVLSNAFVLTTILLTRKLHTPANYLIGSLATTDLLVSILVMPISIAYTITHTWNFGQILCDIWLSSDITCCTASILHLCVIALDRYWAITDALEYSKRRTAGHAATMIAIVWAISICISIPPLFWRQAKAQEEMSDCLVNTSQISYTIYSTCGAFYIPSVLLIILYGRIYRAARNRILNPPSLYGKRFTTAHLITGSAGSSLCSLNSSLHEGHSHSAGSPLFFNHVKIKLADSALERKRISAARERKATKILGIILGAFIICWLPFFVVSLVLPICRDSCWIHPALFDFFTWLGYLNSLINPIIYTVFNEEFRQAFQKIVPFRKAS
In assay [4] the target is T2, 5-hydroxytryptamine receptor 1B. Briefly: Intrinsic activity for Antagonism of 5-hydroxytryptamine 1B receptor-mediated stimulation of [35S]GTP gamma S binding. The format is functional. Summed up:
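[35S]GTPγS binding to C6-glia/h5-HT1B membranes (20–120 μg protein) in 20 mM Hepes pH 7.4 with 30 μM GDP, 100 mM NaCl, 3 mM MgCl2 and 0.2 mM ascorbate. Compound was incubated 30 min at 25 °C, then 500 pM [35S]GTPγS was added for 30 min. Emax is given as % of the response to 10 μM 5-HT, and EC50 is relative to each compound's own maximum. Mean ± SD of 2–4 experiments, each in triplicate.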

Assay [5] is described as follows: Determined KB value of the compound. The format is functional. A digest of the protocol: (§2)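 Membranes of C6-glia cells stably expressing h5-HT1B were preincubated with zolmitriptan concentration series, with or without antagonist (1 μM or 10 μM), in 20 mM Hepes pH 7.4 containing 30 μM GDP, 100 mM NaCl, 3 mM MgCl2 and 0.2 mM ascorbic acid, 30 min at 25 °C. [35S]GTPγS (500 pM) was then added for 30 min. pA2 was derived from concentration ratios. Mean ± SD of 2–4 experiments, each in triplicate.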

Assay [6] can be described thus: Antagonism of the zolmitriptan-mediated response tested at 1 uM. Type of assay: functional. A digest of the protocol:
as §2

The target of assay [7] is T2, 5-hydroxytryptamine receptor 1B. Briefly: Binding affinity for 5-hydroxytryptamine 1B receptor in C6-glial transfected cell type using [3H]5-CT as radioligand. A digest of the protocol: as §1
A short description of assay [8]: Antagonism of the zolmitriptan-mediated response tested at 10 uM. The format is functional. A digest of the protocol: as §2

T2 sequence (P28222 whole entry): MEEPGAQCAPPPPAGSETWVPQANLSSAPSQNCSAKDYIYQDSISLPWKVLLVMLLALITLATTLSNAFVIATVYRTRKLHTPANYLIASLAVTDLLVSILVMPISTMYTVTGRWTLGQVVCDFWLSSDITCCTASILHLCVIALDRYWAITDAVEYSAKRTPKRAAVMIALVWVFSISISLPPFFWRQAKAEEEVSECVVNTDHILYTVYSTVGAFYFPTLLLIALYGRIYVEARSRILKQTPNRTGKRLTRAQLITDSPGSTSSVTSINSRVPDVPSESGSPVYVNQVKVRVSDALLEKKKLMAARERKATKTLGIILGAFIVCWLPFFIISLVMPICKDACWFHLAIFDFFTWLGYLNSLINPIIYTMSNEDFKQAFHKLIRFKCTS

`COc1ccc(C(=O)Nc2ccc(-c3ccncc3)cc2)cc1CCCN(C)C`: the Ki – broadly, a measure of affinity in units of concentration, obtained from inhibition or displacement – in assay [1] is above 1000 nM; in assay [2], 15.4 nM; in assay [3] it was 540 nM; in assay [7] it was 70.1 nM. The Activity in assay [4] was 4. In addition, in assay [5], the Kb worked out at 22.7 nM. Further, the EC50 (commonly the concentration needed to bring the measured effect to its halfway point) in assay [6] was 2850 nM.
As to `COc1ccc(C(=O)Nc2ccc(-c3ccncc3)cc2)cc1C#CCN(C)C`, the Ki in assay [1] is above 1000 nM; in assay [2], 22.3 nM; in assay [3], 1200 nM; in assay [7], 16.2 nM. The same molecule gave an Activity in assay [4] of 32.3. In addition, in assay [8], the EC50 worked out at 837 nM.
As to `COc1ccc(C(=O)Nc2ccc(-c3ccncc3)cc2)cc1C=CCN(C)C`, the Ki in assay [1] amounted to 633 nM; in assay [2], 6.1 nM; in assay [3] it was 169 nM; in assay [7] it was 19 nM. Moreover, in assay [4], the Activity worked out at 2.3. In addition, in assay [5], the Kb was 19.4 nM. In assay [6], this molecule registered an EC50 of 3300 nM.
Regarding `COc1ccc(C(=O)Nc2ccc(-c3ccncc3)cc2)cc1/C=C/CN(C)C`, the Ki was above 1000 nM in assay [1], 18.8 nM in assay [2], 560 nM in assay [3] and 13.6 nM in assay [7]. The molecule further had an Activity in assay [4] of 23. For the same molecule, the EC50 in assay [8] worked out at 4300 nM.
With `CN(C)CCCc1cc(C(=O)Nc2ccc(-c3ccncc3)cc2)ccc1O` [GR-55562], the Ki in assay [1] was determined as 842 nM; in assay [2], 14 nM; in assay [3], 700 nM; in assay [7] it was 12.1 nM. The Activity in assay [4] is -3.7. Further, the Kb in assay [5] turned out to be 21.3 nM. This molecule came in with an EC50 in assay [6] of 3000 nM.
